The test system of assay [1] is L6. Description: Induction of glucose uptake in rat L6 cells pulsed with C14-deoxy glucose at 10 uM after 24 hrs in presence of insulin relative to control. It counts as functional. The procedure, abridged:
(§1)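 L6 rat skeletal muscle cells grown in MEM alpha with 10% serum, differentiated at confluence in 2% serum, then serum-starved. Treated overnight; after 24 h, pulsed 10 min with 14C-deoxyglucose in presence of insulin. Uptake read by scintillation after lysis with Microscint PS.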

The test system of assay [2] is L6. Description: Induction of glucose uptake in rat L6 cells pulsed with C14-deoxy glucose after 24 hrs in presence of insulin. The settings on record: L6, 24 h. Type of assay: functional, cell-based. In outline:
as §1

Assay [3] deals with T1, Peroxisome proliferator-activated receptor gamma (Homo sapiens) (UniProt P37231).
T1 sequence (whole entry): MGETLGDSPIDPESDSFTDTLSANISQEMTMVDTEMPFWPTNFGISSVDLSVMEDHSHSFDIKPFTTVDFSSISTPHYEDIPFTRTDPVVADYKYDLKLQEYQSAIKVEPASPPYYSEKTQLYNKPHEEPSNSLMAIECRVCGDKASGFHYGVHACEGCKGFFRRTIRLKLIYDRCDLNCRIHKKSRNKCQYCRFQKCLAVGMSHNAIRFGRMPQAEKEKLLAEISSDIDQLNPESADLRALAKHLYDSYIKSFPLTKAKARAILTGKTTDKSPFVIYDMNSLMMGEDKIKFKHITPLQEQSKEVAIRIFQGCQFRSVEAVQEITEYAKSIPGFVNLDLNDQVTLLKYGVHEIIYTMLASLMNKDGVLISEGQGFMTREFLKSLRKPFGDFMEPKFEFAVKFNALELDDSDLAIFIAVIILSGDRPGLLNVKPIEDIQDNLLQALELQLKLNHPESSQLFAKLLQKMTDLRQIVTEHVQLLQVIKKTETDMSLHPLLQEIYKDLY
Description: Transactivation of GAL4 DNA binding domain-fused human PPAR-gamma ligand binding domain transfected in African green monkey CV1 cells after 24 hrs by luciferase reporter gene assay. Type of assay: cell-based. The following applies: CV-1. The procedure, abridged:
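CV-1 cells seeded at 25,000 cells/well, incubated overnight, then transiently co-transfected (Lipofectamine 2000) with Gal4-element luciferase reporter and GAL4 DBD–PPAR-γ LBD plasmid. Compounds added 6 h post-transfection for 24 h, then luminescence read. Values expressed as % of 1 µM rosiglitazone response (set as 100%). Triplicates, repeated twice.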
Background: Reporter assays use an easily measured gene product as a stand-in for the process of interest.

Molecules are shown by their SMILES. Activity calls are given as the source filed them. The calls are words filed in the database; no cut-off is given here.

The source of these data is ChEMBL document CHEMBL2429828, “Discovery of thiazolyl-phthalazinone acetamides as potent glucose uptake activators via high-throughput screening” (Bioorg Med Chem Lett, 2013).

For orientation: EC50 means the midpoint of the concentration-response curve.

For `COC(=O)CCCCC(=O)N(C)c1nc(-c2ccccc2)cs1`, the “fold change (FC)” value in the assay with L6 [1] is given as 1.2.
Take `Cn1nc(CC(=O)Nc2nccc3ccccc23)c2ccccc2c1=O`: the EC50 with L6 [2] is 170 nM. The “fold change (FC)” value with L6 [1] stood at 4.9.
For the compound `Cn1nc(CC(=O)Nc2nc(-c3ccccc3O)cs2)c2ccccc2c1=O`, the “fold change (FC)” value in the assay with L6 [1] is 1.3.
For the compound `COc1ccc(-c2nc(NC(=O)Cc3nn(C)c(=O)c4ccccc34)sc2C)cc1`, the EC50 with L6 [2] amounted to 9 nM. Also, the Activity in assay [3] turned out to be 1%. Besides, the “fold change (FC)” value in the assay on L6 [1] worked out at 2.9.
On to `Cn1nc(CC(=O)Nc2cc(-c3ccc(F)cc3)on2)c2ccccc2c1=O`, for which the “fold change (FC)” value in the assay on L6 [1] was found to be 1.3.
Consider `O=C(O)Cc1nnc(O)c2ccccc12`, for which the outcome in the assay with L6 [1] was inactive.
Turning to `CN(C(=O)CCCCC(=O)O)c1nc(-c2ccccc2)cs1`, the “fold change (FC)” value in the assay on L6 [1] is 0.9.
Regarding `Nc1nc(-c2ccccc2)cs1`, in the assay on L6 [1], the outcome was inactive.
Turning to `Cn1nc(CC(=O)Nc2nc(-c3ccccc3)cs2)c2ccccc2c1=O`, the 50% effective concentration (EC50) in the assay with L6 [2] stood at 70 nM. The Activity in assay [3] is 0.3%. Also, the “fold change (FC)” value with L6 [1] is 1.8.
For the compound `NNC(=O)Cc1n[nH]c(=O)c2ccccc12`, the result with L6 [1] was inactive.
Regarding `Cn1nc(CC(=O)Nc2ncc(-c3ccccc3)c(=O)[nH]2)c2ccccc2c1=O`, the EC50 with L6 [2] amounted to 7470 nM. In addition, in the assay on L6 [1], the “fold change (FC)” value was determined as 1.9.
For the compound `Cc1sc(NC(=O)Cc2nn(C)c(=O)c3ccccc23)nc1-c1ccc(Br)cc1`, the EC50 with L6 [2] was found to be 3 nM. The “fold change (FC)” value in the assay with L6 [1] is 3.4.
In the case of `CN(C(=O)Cc1nn(C)c(=O)c2ccccc12)c1nc(-c2ccccc2)cs1`, in the assay with L6 [2], the EC50 was 5960 nM. Besides, the “fold change (FC)” value in the assay with L6 [1] is on record as 1.8.
Take `CCOC(=O)Cc1nn(CC(=O)c2ccccc2)c(=O)c2ccccc12`: in the assay on L6 [1], the “fold change (FC)” value came out at 1.1.
`O=C(Cc1nn(CCO)c(=O)c2ccccc12)Nc1nc(-c2ccccc2)cs1`: the “fold change (FC)” value in the assay on L6 [1] is 0.8.
For the compound `Cn1nc(CC(=O)Nc2ncc(-c3ccccc3)s2)c2ccccc2c1=O`, in the assay on L6 [1], the “fold change (FC)” value worked out at 1.6.
Regarding `CCOC(=O)c1sc(NC(=O)Cc2nn(C)c(=O)c3ccccc23)nc1-c1ccccc1`, the “fold change (FC)” value in the assay on L6 [1] came out at 1.3.
On to `Cn1nc(CC(=O)Nc2nc(-c3ccccc3)c(C(=O)O)s2)c2ccccc2c1=O`, for which the “fold change (FC)” value in the assay on L6 [1] was determined as 1.3.
In the case of `COc1ccc2c(oc3ccccc32)c1NC(=O)Cc1nn(C)c(=O)c2ccccc12`, in the assay on L6 [1], the “fold change (FC)” value is recorded as 1.3.
`O=C(Cc1n[nH]c(=O)c2ccccc12)Nc1nc(-c2ccccc2)cs1`: the EC50 with L6 [2] was 40 nM. Further, in the assay on L6 [1], the “fold change (FC)” value is 1.8.
With `O=C(Cc1n[nH]c(=O)c2ccccc12)NNC(=O)c1nc(-c2ccccc2)cs1`, the “fold change (FC)” value in the assay with L6 [1] is listed as 0.9.
As to `CCOC(=O)c1sc(NC(=O)Cc2nn(C)c(=O)c3ccccc23)nc1C`, in the assay with L6 [2], the EC50 was found to be 40 nM. The “fold change (FC)” value in the assay on L6 [1] is on record as 0.9.
In the same order, the values of `Cc1sc(NC(=O)Cc2nn(C)c(=O)c3ccccc23)nc1-c1ccccc1` are 10 nM and 3.4.
As to `CCOC(=O)Cc1nnc(O)c2ccccc12`, the result in the assay with L6 [1] was inactive.
As to `CCOC(=O)CN(C(=O)Cc1nn(C)c(=O)c2ccccc12)c1nc(-c2ccccc2)cs1`, in the assay on L6 [2], the EC50 was 280 nM. Further, the “fold change (FC)” value in the assay with L6 [1] was found to be 1.9.
As to `CN(CCOc1ccc(CC2SC(=O)NC2=O)cc1)c1ccccn1` (centres undefined) [ROSIGLITAZONE], the concentration giving a half-maximal response (EC50) in the assay with L6 [2] amounted to 4490 nM. In the assay on L6 [1], the “fold change (FC)” value turned out to be 1.8.
In the case of `Cn1nc(CC(=O)NCc2n[nH]c(=O)c3ccccc23)c2ccccc2c1=O`, in the assay on L6 [1], the “fold change (FC)” value amounted to 0.8.
Take `Cn1nc(CC(=O)Nc2nccc(=O)[nH]2)c2ccccc2c1=O`: the “fold change (FC)” value in the assay with L6 [1] turned out to be 1.2.
In the case of `Cn1nc(CC(=O)Nc2nc(-c3ccc(F)cc3)cs2)c2ccccc2c1=O`, the “fold change (FC)” value in the assay on L6 [1] is on record as 2.7.
Still for that read-out and setting: the figure for `O=C(O)Cc1nn(CC(=O)c2ccccc2)c(=O)c2ccccc12` is 0.9.
For the compound `Cn1nc(CC(=O)Nc2nc(-c3ccc(Br)cc3)cs2)c2ccccc2c1=O`, in the assay on L6 [2], the EC50 came to 100 nM. Further, the “fold change (FC)” value in the assay on L6 [1] stood at 3.6.
Take `CCc1oc(NC(=O)Cc2nn(C)c(=O)c3ccccc23)nc1-c1ccccc1`: the “fold change (FC)” value with L6 [1] is reported as 1.
As for `O=C(O)CCCCC(=O)Nc1nc(-c2ccccc2)cs1`, the result with L6 [1] was inactive.
Turning to `Cn1nc(CC(=O)Nc2nccs2)c2ccccc2c1=O`, the EC50 in the assay with L6 [2] was found to be 120 nM. The “fold change (FC)” value with L6 [1] came out at 1.7.
In the case of `Cn1nc(CC(=O)Nc2nc(-c3ccc(Cl)cc3)cs2)c2ccccc2c1=O`, in the assay on L6 [1], the “fold change (FC)” value was determined as 3.4.
In the case of `Cn1nc(CC(=O)Nc2ccc(Cl)c(C(F)(F)F)c2)c2ccccc2c1=O`, in the assay with L6 [2], the EC50 was 2560 nM. For the same compound, the “fold change (FC)” value with L6 [1] was 2.
Regarding `Cn1nc(CC(=O)NC23CC4CC(CC(O)(C4)C2)C3)c2ccccc2c1=O`, in the assay on L6 [1], the “fold change (FC)” value worked out at 0.7.
Take `Cn1nc(CC(=O)Nc2nc(-c3ccc(C(F)(F)F)cc3)cs2)c2ccccc2c1=O`: in the assay with L6 [1], the “fold change (FC)” value is recorded as 3.2.
